The source made the active and inactive calls. The calls are words filed in the database; no cut-off is given here.
Experiments:
[1] = Cytotoxicity against DG75 cells after 120 hrs by MTT assay; assay type: cell-based; conditions: Homo sapiens, DG-75, 120 h
How it was run: (§1)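 KSHV-positive PEL lines (BC2, BC3) and herpesvirus-negative B-lymphoma DG75 exposed to varying nucleoside concentrations for 120 h, then cell viability assay; OD 560 nm, untreated cells of each line set as 100%. Six replicate wells per experiment; IC50 as mean ± SD of three separate experiments.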

Human gammaherpesvirus 8 [2] = assay: Cytotoxicity against Kaposi's sarcoma-associated herpesvirus infected BC3 cells after 120 hrs by MTT assay; assay type: functional, organism-based; conditions: Human gammaherpesvirus 8, BC-3, 120 h; how it was run: as §1
Human gammaherpesvirus 8 [3] = assay: Cytotoxicity against Kaposi's sarcoma-associated herpesvirus infected BC2 cells after 120 hrs by MTT assay; assay type: functional, organism-based; conditions: Human gammaherpesvirus 8, BC-2, 120 h; how it was run: as §1
Human gammaherpesvirus 8 [4] = assay: Cytotoxicity against Kaposi's sarcoma-associated herpesvirus infected BC3 cells in presence of 50 uM thymidine after 72 hrs; assay type: functional, organism-based; conditions: BC-3
How it was run: (§2)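 BC3 cells seeded at 10⁴ cells/mL, given graded compound concentrations plus one common nucleoside (final 50 µM) added simultaneously, in triplicate; 3 days (72 h) at 37 °C, humidified 5% CO₂; growth inhibition read by MTT assay.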

BC-3 = assay: Inhibition of RNA synthesis in KSHV infected BC3 cells assessed as [3H]guanosine incorporation after 1 hr; assay type: functional, Homo sapiens
How it was run: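 BC3 cells (2.5 × 10⁵ cells/mL) cultured 24 h, then compound added for 1 h; before harvest, 30 min pulse label with [³H]thymidine for DNA or tritiated ribonucleoside for RNA (guanosine in text, uridine in legend); synthesis measured as radiolabel incorporation.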

Human gammaherpesvirus 8 [5] = assay: Cytotoxicity against Kaposi's sarcoma-associated herpesvirus infected BC3 cells in presence of 50 uM adenosine after 72 hrs; assay type: functional, organism-based; conditions: BC-3; how it was run: as §2

Structure (SMILES) | IC50 [1] | IC50 (Human gammaherpesvirus 8 [2]) | IC50 (Human gammaherpesvirus 8 [3]) | Activity (Human gammaherpesvirus 8 [4]) | Inhibition (BC-3) | Activity (Human gammaherpesvirus 8 [5])
COc1nc(N)nc2c1ncn2[C@@H]1O[C@H](CO)[C@@H](O)[C@@H]1C#N | > 15 µM | 0.79 µM | 1.51 µM | – | – | –
N#C[C@H]1[C@H](O)[C@@H](CO)O[C@H]1n1ccc(N)nc1=O [TAS-109] | 0.21 µM | 0.23 µM | 0.13 µM | – | – | –
N#C[C@H]1[C@H](O)[C@@H](CO)O[C@H]1n1cnc2c(N)nc(N)nc21 | > 15 µM | 0.47 µM | 1.56 µM | – | – | –
N#C[C@H]1[C@H](O)[C@@H](CO)O[C@H]1n1cnc2c(O)nc(N)nc21 | > 15 µM | 1.14 µM | 7.61 µM | inactive | 80% | inactive
N#C[C@H]1[C@H](O)[C@@H](CO)O[C@H]1n1cnc2c(N)ncnc21 | > 15 µM | > 15 µM | > 15 µM | – | – | –
N#C[C@H]1[C@H](O)[C@@H](CO)O[C@H]1n1cnc2cnc(N)nc21 | > 15 µM | > 15 µM | > 15 µM | – | – | –
N#C[C@@H]1[C@H](O)[C@@H](CO)O[C@H]1n1cnc2c(=O)[nH]c(N)nc21 | > 15 µM | 1.73 µM | 2.61 µM | – | – | –
O=c1[nH]c(=O)n([C@H]2C[C@H](O)[C@@H](CO)O2)cc1/C=C/Br [BRIVUDINE] | > 15 µM | > 15 µM | > 15 µM | – | – | –
Nc1nc2c(ncn2COCCO)c(=O)[nH]1 [ACYCLOVIR] | > 100 µM | > 100 µM | > 100 µM | – | – | –
Nc1nc2c(ncn2COC(CO)CO)c(=O)[nH]1 [GANCICLOVIR] | > 100 µM | 70 µM | 81 µM | – | – | –
N#C[C@H]1[C@H](O)[C@@H](CO)O[C@H]1n1cnc2c(Cl)nc(N)nc21 | > 15 µM | 1.48 µM | 1.73 µM | – | – | –

From ChEMBL document CHEMBL1147135, “9-(2-C-Cyano-2-deoxy-beta-D-arabino-pentofuranosyl)guanine, a potential antitumor agent against B-lymphoma infected with Kaposi's sarcoma-associated herpesvirus” (J Med Chem, 2007)
